# Assay results pooled from the literature.
# Compare with care: the assays were run in different laboratories.
# Target: Dual specificity testis-specific protein kinase 1 (TESK1, Homo sapiens, UniProt Q15569)
Compound,test,conditions,remaining binding
F[C@@H]1CCN(c2nccc(-c3cnn4ncccc34)n2)C1,binding,1 µM,67%
CCN1CCN(Cc2ccc(C(=O)Nc3ccc(C)c(Oc4ccc5c(c4)CC(=O)N5)c3)cc2C(F)(F)F)CC1,"binding, competition with immobilised ligand",1 µM,100%
C=CC(=O)N1CCC(C(=O)NCC(=O)N2CCN(c3nc(-c4cnc(N)nc4C(F)F)nc(N4CCOCC4)n3)CC2)CC1,"binding, competition with immobilised ligand",1 µM,100%
CCCOc1ccc([C@H]2[C@H](C(=O)O)[C@@H](c3ccc4c(c3)OCO4)CN2CC(=O)Nc2c(CC)cccc2CC)cc1,"cell-free assay, competition with immobilised ligand",1 µM,89%
COc1cnc(Nc2cccc(S(N)(=O)=O)c2)nc1N1CCN(c2ccccc2)C(=O)C1,"binding, competition with immobilised ligand",1 µM,96%
CN(CCCC(F)(F)F)c1nccc(-c2cnn3ncccc23)n1,binding,1 µM,67%
C[C@H](NC(=O)c1cnc2n1[C@](C)(Cc1ccc(C#N)cc1)C(=O)N2c1cc(Cl)c(F)c(Cl)c1)C(=O)NC1(c2ccccn2)CC1,"cell-free assay, competition with immobilised ligand",1 µM,100%
CN(C)c1nccc(-c2cnc3ncccn23)n1,binding,1 µM,90%
O=C(c1ccc(Nc2ncc(Cl)c(-c3ccc(Cl)s3)n2)cc1)N1CCC(N2CCCC2)CC1,"binding, competition with immobilised ligand",1 µM,99%
COc1ccnn2ncc(-c3ccnc(N(C)C)n3)c12,binding,1 µM,100%
O=C(NCCCN1CCOCC1)c1ccc(Nc2ncc(Cl)c(-c3ccc(Cl)s3)n2)cc1,"binding, competition with immobilised ligand",1 µM,100%
C[C@H]1CCN(c2nccc(-c3cnn4ncccc34)n2)C1,binding,1 µM,100%
CN(C)CC#Cc1ccc(OCCCc2sc(N3CCc4cccc(C(=O)Nc5nc6ccccc6s5)c4C3)nc2C(=O)O)c(F)c1,"cell-free assay, competition with immobilised ligand",1 µM,100%
N[C@H]1CCN(c2nccc(-c3cnn4ncccc34)n2)C1,binding,1 µM,86%
CO[C@H]1CC[C@H](CNc2ccc(S(=O)(=O)NC(=O)c3ccc(N4CCN(CC5=C(c6ccc(Cl)cc6)CC(C)(C)CC5)CC4)cc3Oc3cnc4[nH]ccc4c3)cc2[N+](=O)[O-])CC1,"cell-free assay, competition with immobilised ligand",1 µM,100%
CNC(=O)[C@@H]1CC[C@@H](n2c(-c3ccc4cnccc4c3)nc3ccc(C(=O)NCc4cccc(C(N)=O)c4)cc32)C1,"binding, competition with immobilised ligand",1 µM,100%
c1cncc(-c2cccc(Nc3nccc(NC4CCCCC4)n3)c2)c1,"binding, competition with immobilised ligand",10 µM,77%
Nc1cnc(N2CCc3cc(S(=O)(=O)Nc4c(F)cc(Cl)cc4F)cc(N4CCCC4=O)c32)nc1,"cell-free assay, competition with immobilised ligand",1 µM,100%
Cc1cnc(Nc2ccc(C(=O)N3CCC(N4CCCC4)CC3)cc2)nc1-c1cc2ccccc2s1,"binding, competition with immobilised ligand",1 µM,72%
Cc1c[nH]c2nccc(Oc3c(F)cc(Nc4cc(Cl)nc(N)n4)cc3F)c12,"cell-free assay, competition with immobilised ligand",0.1 µM,100%
O=C(Nc1c[nH]nc1C(=O)NC1CCNCC1)c1cc(F)cc(F)c1,"binding, competition with immobilised ligand",1 µM,100%
